Published values of several laboratories.
Lines come from different studies, so protocols differ.
MAOA: Amine oxidase [flavin-containing] A (MAOA, Homo sapiens, UniProt P21397)
GSR: Glutathione reductase, mitochondrial (GSR, Homo sapiens, UniProt P00390)
Tspo: Translocator protein (Tspo, Rattus norvegicus, UniProt P16257)
LDHA: L-lactate dehydrogenase A chain (LDHA, Homo sapiens, UniProt P00338)
PRMT3: Protein arginine N-methyltransferase 3 (PRMT3, Homo sapiens, UniProt O60678)
Faah: Fatty-acid amide hydrolase 1 (Faah, Rattus norvegicus, UniProt P97612)
CDKL2: Cyclin-dependent kinase-like 2 (CDKL2, Homo sapiens, UniProt Q92772)
VIPR1: Vasoactive intestinal polypeptide receptor 1 (VIPR1, Homo sapiens, UniProt P32241)
Rps6ka1: Ribosomal protein S6 kinase alpha-1 (Rps6ka1, Rattus norvegicus, UniProt Q63531)

O=C(Nc1cccc(Cl)c1)c1cc(Cl)ccc1O  inhibition (MAOA; enzyme activity, inhibitor; 1 µM, 20 min): 15%
O=C(c1ccc(Cl)cc1)N(Cc1ccccc1)C1CCCCC1  inhibition (Kappa-type opioid receptor (Oprk1, Rattus norvegicus, UniProt P34975); ligand displacement, radioligand; 10 µM): 82%
COc1cc([N+](=O)[O-])ccc1NC(=O)c1ccccc1O  inhibition (MAOA; enzyme activity, inhibitor; 1 µM, 20 min): 9%
CC(C)CCN[C@@H]1C[C@@H](c2ccc(Cl)c(Cl)c2)c2ccccc21 (relative stereo)  inhibition (GSR; enzyme activity, inhibitor; 25 µM): < 12%
CN(C)C1CCN(CC#Cc2nn(C3CCCC3)c3nc(NCc4ccccc4)ncc23)C1 (stereo not shown)  inhibition (Serine/threonine-protein kinase MARK2 (MARK2, Homo sapiens, UniProt Q7KZI7); enzyme activity, inhibitor, FRET; 0.1 µM): 4%
N#Cc1cc(Cn2c(N3CCCC3)nc3ccccc32)ccc1F  inhibition (Tspo; cell-free assay; 10 µM): 76.7%
O=C(Nc1ccccc1)c1ccccc1O  inhibition (MAOA; enzyme activity, inhibitor; 1 µM, 20 min): 28%
COC(=O)CN=c1scc(-c2ccccc2)n1-c1ccc(C)cc1  inhibition (LDHA; enzyme activity, inhibitor, fluorescence; 100 µM, pH 7.2): 52%
CCCCNC(=N)NCCCSC[C@H]1O[C@@H](n2cnc3c(NCCCc4ccccc4)ncnc32)[C@H](O)[C@@H]1O  inhibition (PRMT3; enzyme activity, inhibitor, fluorescence; 10 µM): 11.1%
O=C(OC(C(F)(F)F)C(F)(F)F)N1CCC(CCn2nnc3ccccc32)CC1  inhibition (Faah; enzyme activity, inhibitor; 10 µM): 47%
Cc1cc([N+](=O)[O-])ccc1NC(=O)c1ccc2c(c1)OCO2  inhibition (MAOA; enzyme activity, inhibitor; 1 µM, 20 min): 7%
CCN(CC)CCNC(=O)c1c(C)[nH]c(/C=C2\C(=O)Nc3ccc(F)cc32)c1C  inhibition (CDKL2; binding, competition with immobilised ligand; 10 µM): 92%
COC(=O)CN=c1scc(-c2ccccc2)n1-c1ccccc1OC  inhibition (LDHA; enzyme activity, inhibitor, fluorescence; 100 µM, pH 7.2): 48%
CC[C@H](C)[C@H](NC(=O)[C@H](CCC(N)=O)NC(=O)[C@H](CC(C)C)NC(=O)[C@H](CCSC)NC(=O)[C@H](CCCCN)NC(=O)[C@H](CO)NC(=O)[C@H](CO)NC(=O)[C@H](CCSC)NC(=O)[C@H](CC(C)C)NC(=O)[C@H](CC(N)=O)NC(=O)[C@@H](NC(=O)[C@@H](NC(=O)[C@H](CO)NC(=O)[C@H](CC(C)C)NC(=O)[C@H](CS)NC(=O)[C@H](CCCNC(=N)N)NC(=O)[C@H](CC(=O)O)NC(=O)[C@H](Cc1c[nH]c2ccccc12)NC(=O)[C@H](Cc1ccccc1)NC(=O)[C@H](C)NC(=O)[C@H](CCC(=O)O)NC(=O)[C@@H](N)CCCCN)C(C)C)[C@@H](C)CC)C(=O)N[C@@H](CC(N)=O)C(=O)N[C@@H](C)C(=O)O  inhibition (Cyclin-dependent kinase 5, with p25 (CDK5, Homo sapiens, UniProt Q00535); enzyme activity, inhibitor, radiometric; 50 µM): 20%
O=C(Nc1cc(Cl)cc(Cl)c1)c1cc(Cl)ccc1O  inhibition (MAOA; enzyme activity, inhibitor; 1 µM, 20 min): 4%
COc1cc(/C=C/C(=O)N2CCc3ccccc3C2)ccc1OCc1ccccc1  inhibition (MAOA; enzyme activity, inhibitor, fluorescence; 62.5 µM): 20.6%
Cc1ccc2c(ccn2CCC2CCN(C(=O)OC(C(F)(F)F)C(F)(F)F)CC2)c1  inhibition (Faah; enzyme activity, inhibitor; 10 µM): 36%
N=C(NCCCSC[C@H]1O[C@@H](n2cnc3c(NCCCc4ccccc4)ncnc32)[C@H](O)[C@@H]1O)Nc1ccccc1  inhibition (PRMT3; enzyme activity, inhibitor, fluorescence; 10 µM): 4.92%
O=C1N=C(N2CCCCN2)S/C1=C\c1ccc(F)cc1O  inhibition (VIPR1; ligand displacement, radioligand; 10 µM): 11%
Cc1ccc(Nc2nccc(N(C)c3ccc4c(C)n(C)nc4c3)n2)cc1S(N)(=O)=O  inhibition (Rps6ka1; enzyme activity, inhibitor; 0.3 µM): 27%
N=C(NCCCSC[C@H]1O[C@@H](n2cnc3c(NCCCc4ccccc4)ncnc32)[C@H](O)[C@@H]1O)NCc1ccccc1  inhibition (PRMT3; enzyme activity, inhibitor, fluorescence; 10 µM): -4.37%
Cc1ccc(C(=O)Nc2ccc([N+](=O)[O-])cc2C(F)(F)F)cc1  inhibition (MAOA; enzyme activity, inhibitor; 1 µM, 20 min): 10%
CCCNc1nc2ccccc2n1Cc1ccc(Cl)cc1  inhibition (Tspo; cell-free assay; 10 µM): 49.2%
O=C(Nc1cc(F)ccc1[N+](=O)[O-])c1cc(Cl)ccc1O  inhibition (MAOA; enzyme activity, inhibitor; 1 µM, 20 min): 8%
N=C(NCCCSC[C@H]1O[C@@H](n2cnc3c(NCCCc4ccccc4)ncnc32)[C@H](O)[C@@H]1O)NC1CCCC1  inhibition (PRMT3; enzyme activity, inhibitor, fluorescence; 10 µM): -23.3%
COc1ccc(CN[C@@H]2C[C@@H](c3ccc(Cl)c(Cl)c3)c3ccccc32)cc1 (relative stereo)  inhibition (GSR; enzyme activity, inhibitor; 25 µM): < 12%
CNC(=O)c1cc(Oc2ccc(NC(=O)Nc3ccc(Cl)c(C(F)(F)F)c3)cc2)ccn1  inhibition (Rps6ka1; enzyme activity, inhibitor; 10 µM): 19%
Nc1ncnc2c1ncn2[C@@H]1O[C@H](CSCCNC(=O)NCc2ccccc2)[C@@H](O)[C@H]1O  inhibition (PRMT3; enzyme activity, inhibitor, radiometric; 10 µM): > 95%
N=C(NCCCSC[C@H]1O[C@@H](n2cnc3c(NCCCc4ccccc4)ncnc32)[C@H](O)[C@@H]1O)NCCCc1ccccc1  inhibition (PRMT3; enzyme activity, inhibitor, fluorescence; 10 µM): 10.4%
COc1cc(NC(C)=O)c(Cl)cc1C(=O)Nc1nccs1  inhibition (VIPR1; cell-free assay; 10 µM): -13.5%
CN1CC(Oc2cnc(C#N)cc2-c2ccn3nc(NC(=O)C4CC4)cc3c2)C1  inhibition (CDKL2; enzyme activity, inhibitor; 1 µM): -18%
O=C(Nc1ccc([N+](=O)[O-])cc1Cl)c1ccc2c(c1)OCO2  inhibition (MAOA; enzyme activity, inhibitor; 1 µM, 20 min): 9%
N=C(NCCCSC[C@H]1O[C@@H](n2cnc3c(NCCCc4ccccc4)ncnc32)[C@H](O)[C@@H]1O)NCC1CCC1  inhibition (PRMT3; enzyme activity, inhibitor, fluorescence; 10 µM): 0%
COC(=O)CN=c1scc(-c2ccccc2)n1-c1ccc(Cl)cc1  inhibition (LDHA; enzyme activity, inhibitor, fluorescence; 100 µM, pH 7.2): 41%
Cc1ccc(-n2nc(C(C)(C)C)cc2NC(=O)Nc2ccc(OCCN3CCOCC3)c3ccccc23)cc1  inhibition (Tyrosine-protein phosphatase non-receptor type 1 (PTPN1, Homo sapiens, UniProt P18031); enzyme activity, inhibitor; 10 µM): 18%
N=C(NCCCSC[C@H]1O[C@@H](n2cnc3c(NCCCc4ccccc4)ncnc32)[C@H](O)[C@@H]1O)NC1CCCCC1  inhibition (PRMT3; enzyme activity, inhibitor, fluorescence; 10 µM): -5.11%
Oc1cccc(Nc2nc(-c3ccc(F)cc3F)cs2)c1  inhibition (Histamine H2 receptor (HRH2, Homo sapiens, UniProt P25021); cell-free assay; 10 µM): -33.9%
